Test results from ChEMBL document CHEMBL4152296, “Synthesis, biological evaluation and molecular modeling of novel azaspiro dihydrotriazines as influenza virus inhibitors targeting the host factor dihydrofolate reductase (DHFR)” (Eur J Med Chem, 2018).
Calls of active or inactive are those of the source. No cut-off for these calls is given here.

Legend:
[1] = Selectivity index, ratio of CC50 for human Lunet cells to EC50 for West Nile virus; assay type: toxicity; conditions: read-out: Ratio CC50/EC50
Hepatitis C virus = experiment: Antiviral activity against Hepatitis C virus after 2 days by luminometric method; assay type: functional, organism-based, Hepacivirus hominis; conditions: 48 h
West Nile virus = experiment: Antiviral activity against West Nile virus after 2 days by luminometric method; assay type: functional, organism-based; conditions: 48 h
Dengue virus = experiment: Antiviral activity against DENV after 2 days by luminometric method; assay type: functional, organism-based; conditions: 48 h
[2] = Selectivity index, ratio of CC50 for human Lunet cells to EC50 for HIV; assay type: toxicity; conditions: read-out: Ratio CC50/EC50
[3] = Selectivity index, ratio of CC50 for human Lunet cells to EC50 for DENV; assay type: toxicity; conditions: read-out: Ratio CC50/EC50
[4] = Selectivity index, ratio of CC50 for human Lunet cells to EC50 for Hepatitis C virus; assay type: toxicity; conditions: read-out: Ratio CC50/EC50
[5] = test system: Human immunodeficiency virus; experiment: Antiviral activity against HIV after 2 days by luminometric method; assay type: functional, organism-based; conditions: Human immunodeficiency virus 1, 48 h
Sindbis virus = experiment: Antiviral activity against Sindbis virus infected in African green monkey Vero cells assessed as inhibition of virus-induced cytopathic effect after 3 to 6 days by MTS assay; assay type: functional, organism-based
Dihydrofolate reductase = biological target: T1, Dihydrofolate reductase (Homo sapiens, UniProt P00374); experiment: Binding affinity to human recombinant DHFR using dihydrofolate as substrate after 180 secs by spectrophotometric method
T1 sequence (P00374 whole entry): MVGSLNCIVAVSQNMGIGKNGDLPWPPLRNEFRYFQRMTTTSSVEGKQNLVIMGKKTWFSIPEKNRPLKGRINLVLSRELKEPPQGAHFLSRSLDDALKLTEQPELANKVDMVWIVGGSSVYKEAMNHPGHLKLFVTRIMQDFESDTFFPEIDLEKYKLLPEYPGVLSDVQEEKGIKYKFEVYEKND
How it was run: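 Recombinant human DHFR (0.42 μM) in TES buffer with inhibitor, 60 μM DHF, and 120 μM NADPH added last to start the reaction. Absorbance at 340 nm was followed for 180 s. Six concentrations (1–32 μM) were run in duplicate. IC50 came from Dixon plots assuming competitive inhibition. Ki = IC50/(1+[S]/Km), with DHF Km 5 μM.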

Human alphaherpesvirus 2 = experiment: Antiviral activity against Herpes simplex virus type 2 infected in human HEL299 cells assessed as inhibition of virus-induced cytopathic effect after 3 to 6 days by MTS assay; assay type: functional, organism-based
Vero = experiment: Cytotoxicity against African green monkey Vero cells assessed as reduction in cell viability measured after 3 to 6 days by MTS assay; assay type: cell-based; conditions: chlorocebus sabaeus
[6] = Selectivity index, ratio of MCC for human HeLa cells to EC50 for Respiratory syncytial virus Long infected in human HeLa cells; assay type: toxicity, cell-based; conditions: read-out: Selectivity Index
How it was run: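 Selectivity index for RSV Long in HeLa was calculated as microscopic MCC divided by CPE-based microscopic EC50 from parallel infected and mock-infected cultures.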

Human alphaherpesvirus 1 = experiment: Antiviral activity against Herpes simplex virus type 1 infected in human HEL299 cells assessed as inhibition of virus-induced cytopathic effect after 3 to 6 days by MTS assay; assay type: functional, organism-based
Influenza A virus = experiment: Antiviral activity against Influenza A virus (A/Puerto Rico/8/34(H1N1)) infected in MDCK cells assessed as protection against virus-induced reduction in cell viability after 3 to 6 days by MTS assay; assay type: functional, organism-based; conditions: A/Puerto Rico/8/1934(H1N1)
How it was run: (§1)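 MDCK cells seeded at 9000/well and infected one day later (semiconfluent) with 100 CCID50 virus. Medium was FCS-free Ultra MDCK with 2 μg/mL TPCK-trypsin. Serial five-fold compound dilutions (top 100 μM) were added with the virus, followed by 3–6 days at 35 °C. MTS read-out gave % protection versus virus and mock controls. EC50 was interpolated from semi-log curves; mean of two or three experiments.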

[7] = test system: Human immunodeficiency virus; experiment: Antiviral activity against HIV; assay type: functional, organism-based
Human respirovirus 3 = experiment: Antiviral activity against Parainfluenza virus 3 infected in African green monkey Vero cells assessed as inhibition of virus-induced cytopathic effect after 3 to 6 days by MTS assay; assay type: functional, organism-based
Human adenovirus 2 = experiment: Antiviral activity against Human adenovirus type 2 infected in human HEL299 cells assessed as inhibition of virus-induced cytopathic effect after 3 to 6 days by MTS assay; assay type: functional, organism-based
Punta Toro virus = experiment: Antiviral activity against Punta Toro virus infected in African green monkey Vero cells assessed as inhibition of virus-induced cytopathic effect after 3 to 6 days by MTS assay; assay type: functional, organism-based
Yellow fever virus = experiment: Antiviral activity against Yellow fever virus infected in African green monkey Vero cells assessed as inhibition of virus-induced cytopathic effect after 3 to 6 days by MTS assay; assay type: functional, organism-based
[8] = Selectivity index, ratio of CC50 for MDCK cells to EC50 for Influenza B virus B/Ned/537/05 infected in MDCK cells; assay type: toxicity, cell-based; conditions: dog, read-out: Ratio CC50/EC50
How it was run: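 Selectivity index for influenza B in MDCK was calculated as MTS-based CC50 divided by MTS-based EC50, both measured in parallel in the same assay.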

MDCK = experiment: Cytotoxicity against MDCK cells assessed as reduction in cell viability measured after 3 to 6 days by MTS assay; assay type: cell-based, Canis lupus familiaris; conditions: dog
How it was run: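 Mock-infected MDCK plates were run in parallel (FCS-free Ultra MDCK medium with TPCK-trypsin) with serial five-fold dilutions up to […], 35 °C for 3–6 days. CC50 was interpolated from semi-log dose-response curves; mean of two or three experiments.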

Human coronavirus 229E = experiment: Antiviral activity against Human coronavirus 229E infected in human HEL299 cells assessed as inhibition of virus-induced cytopathic effect after 3 to 6 days by MTS assay; assay type: functional, organism-based
Vaccinia virus = experiment: Antiviral activity against Vaccinia virus infected in human HEL299 cells assessed as inhibition of virus-induced cytopathic effect after 3 to 6 days by MTS assay; assay type: functional, organism-based; conditions: Orthopoxvirus vaccinia
[9] = test system: Vesicular stomatitis virus; experiment: Antiviral activity against Vesicular stomatitis virus infected in human HEL299 cells assessed as inhibition of virus-induced cytopathic effect after 3 to 6 days by MTS assay; assay type: functional, organism-based
[10] = Cytotoxicity against MDCK cells assessed as alterations in normal cell morphology measured after 3 to 6 days by microscopic analysis; assay type: cell-based, Canis lupus familiaris; conditions: dog
How it was run: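 Uninfected MDCK cultures in FCS-free Ultra MDCK medium with trypsin received five-fold compound dilutions (up to […]) for 3–6 days at 35 °C. Microscopy scored morphology, and MCC was taken as the lowest concentration causing minimal rounding, shrinking or lysis.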

[11] = test system: Respiratory syncytial virus; experiment: Antiviral activity against Respiratory syncytial virus Long infected in human HeLa cells assessed as inhibition of virus-induced cytopathic effect after 3 to 6 days by MTS based microscopy; assay type: functional, organism-based
Coxsackievirus B4 = experiment: Antiviral activity against Coxsackie B4 virus infected in human HeLa cells assessed as inhibition of virus-induced cytopathic effect after 3 to 6 days by MTS assay; assay type: functional, organism-based
Influenza B virus [12] = experiment: Antiviral activity against Influenza B virus B/Ned/537/05 infected in MDCK cells assessed as protection against virus-induced reduction in cell viability after 3 to 6 days by MTS assay; assay type: functional, organism-based; conditions: B/Ned/537/05, MDCK; how it was run: as §1
Influenza B virus [13] = experiment: Potency index, ratio of ribavirin EC50 to compound EC50 for Influenza B virus B/Ned/537/05 infected in MDCK cells; assay type: functional
[14] = Cytotoxicity against human HeLa cells assessed as alterations in normal cell morphology measured after 3 to 6 days by microscopic analysis; assay type: cell-based
How it was run: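 Mock-infected HeLa cultures in 2% FCS medium received serial five-fold dilutions […] for 3–6 days at 37 °C. MCC was the lowest concentration giving microscopically visible minimal change in cell morphology (rounding, shrinking, lysis).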

[15] = test system: Mammalian orthoreovirus 1; experiment: Antiviral activity against Reovirus-1 infected in African green monkey Vero cells assessed as inhibition of virus-induced cytopathic effect after 3 to 6 days by MTS assay; assay type: functional, organism-based
[16] = test system: Respiratory syncytial virus; experiment: Potency index, ratio of ribavirin EC50 to compound EC50 for Respiratory syncytial virus Long infected in human HeLa cells; assay type: functional

SMILES	Activity (Sindbis virus)	Ki (Dihydrofolate reductase) [nM]	Activity (Human alphaherpesvirus 2)	Activity (Vero)	Activity (Human alphaherpesvirus 1)	EC50 (Influenza A virus) [nM]	Activity [7]	Activity (Human respirovirus 3)	Activity (Human adenovirus 2)	Activity (Punta Toro virus)	Activity (Yellow fever virus)	CC50 (MDCK) [nM]	Activity (Human coronavirus 229E)	Activity (Vaccinia virus)	Activity [9]	MCC [10] [nM]	EC50 [11] [nM]	Activity (Coxsackievirus B4)	EC50 (Influenza B virus [12]) [nM]	MCC [14] [µM]	other results
Cc1cn(-c2ccc(NC(=O)Nc3ccccc3C)cc2)nn1	–	–	–	–	–	–	–	–	–	–	–	–	–	–	–	–	–	–	–	–	selectivity ratio [1]: 162; EC50 (Hepatitis C virus): 970 to 16500 nM; EC50 (West Nile virus): 970 to 16500 nM; EC50 (Dengue virus): 970 to 16500 nM; selectivity ratio [2]: 162; selectivity ratio [3]: 162; selectivity ratio [4]: 162; EC50 [5]: 970 to 16500 nM
Cc1ccc(C(=O)N2CCC3(CC2)N=C(N)N=C(N)N3c2cccc(Cl)c2)cc1	inactive	640	inactive	Non-Toxic	inactive	> 100000	inactive	inactive	inactive	inactive	inactive	18000	inactive	inactive	inactive	≥ 800	400	inactive	290	≥ 100	selectivity ratio [6]: 250; selectivity ratio [8]: 62; Ratio EC50 (Influenza B virus [13]): 11; Activity [15]: inactive; Ratio EC50 [16]: 15
NC1=NC2(CCN(C(=O)Nc3ccc(F)cc3)CC2)N(c2cccc(Cl)c2)C(N)=N1	inactive	530	inactive	Non-Toxic	inactive	> 100000	inactive	inactive	inactive	inactive	inactive	51000	inactive	inactive	inactive	≥ 160	1800	inactive	190	≥ 100	selectivity ratio [6]: 56; selectivity ratio [8]: 268; Activity [15]: inactive; Ratio EC50 [16]: 3
CCS(=O)(=O)N1CCC2(CC1)N=C(N)N=C(N)N2CCOC	inactive	1400	inactive	Non-Toxic	inactive	> 100000	inactive	inactive	inactive	inactive	inactive	> 100000	inactive	inactive	inactive	> 100000	> 100000	inactive	3000	> 100	Activity [15]: inactive
